Data taken from ChEMBL document CHEMBL3351723, “New derivatives of lupane triterpenoids disturb breast cancer mitochondria and induce cell death” (Bioorg Med Chem, 2014).
Calls of active or inactive are those of the source. No cut-off for these calls is given here.

Assays:
Liver microsome [1] = test: Effect on mitochondrial transmembrane potential in Wistar Han rat liver mitochondria energized with succinate assessed as mitochondrial transmembrane electropotential at 0.133 ug/mg of protein (reference value: 198.0 +/- 5.6 mV); format: functional
Liver microsome [2] = test: Effect on mitochondrial transmembrane potential in Wistar Han rat liver mitochondria energized with succinate assessed as time duration of lag phase at 0.133 ug/mg of protein (reference value: 40.5 +/- 4.5 sec); format: functional
Procedure, shortened: (§1)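 Isolated male Wistar rat liver mitochondria (1.5 mg protein) in 125 mM sucrose, 65 mM KCl, 5 mM KH2PO4, 2.5 mM MgCl2, 5 mM HEPES pH 7.4, 30°C, with 3 μM TPP+. Compound added for 1 min, then 10 mM succinate plus 3 μM rotenone. State 3 started with ADP (83.3 nmol/mg protein). ΔΨ read with a TPP+-selective electrode and calculated by the Kamo equation without binding correction.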

Liver microsome [3] = test: Effect on mitochondrial transmembrane potential in Wistar Han rat liver mitochondria energized with succinate assessed as mitochondrial transmembrane electropotential at 0.333 ug/mg of protein (reference value: 198.0 +/- 5.6 mV); format: functional
Hs-578T = test: Cytotoxicity against human Hs578T cells at 0.125 to 2 ug/ml incubated for 6 hrs folowed by drug wash out and fresh medium addition and measured 3 days after wash out; format: functional, cell-based
Liver microsome [4] = test: Effect on mitochondrial transmembrane potential in Wistar Han rat liver mitochondria energized with succinate assessed as mitochondrial transmembrane electropotential at 0.667 ug/mg of protein (reference value: 198.0 +/- 5.6 mV); format: functional
Liver microsome [5] = test: Effect on mitochondrial transmembrane potential in Wistar Han rat liver mitochondria energized with succinate assessed as ADP depolarization at 0.333 ug/mg of protein (reference value: 23.9 +/- 3.3 mV); format: functional
Liver microsome [6] = test: Effect on mitochondrial transmembrane potential in Wistar Han rat liver mitochondria energized with succinate assessed as mitochondrial transmembrane electropotential at 0.333 ug/mg of protein (reference value: 220.6 +/- 2.5 mV); format: functional
Liver microsome [7] = test: Effect on mitochondrial transmembrane potential in Wistar Han rat liver mitochondria energized with succinate assessed as mitochondrial transmembrane electropotential at 1.333 ug/mg of protein (reference value: 220.6 +/- 2.5 mV); format: functional; procedure, shortened: as §1
Liver microsome [8] = test: Effect on mitochondrial transmembrane potential in Wistar Han rat liver mitochondria energized with succinate assessed as mitochondrial transmembrane electropotential at 0.667 ug/mg of protein (reference value: 220.6 +/- 2.5 mV); format: functional; procedure, shortened: as §1
Liver microsome [9] = test: Effect on mitochondrial transmembrane potential in Wistar Han rat liver mitochondria energized with succinate assessed as ADP depolarization at 0.333 ug/mg of protein (reference value: 34.6 +/- 1.9 mV); format: functional
Liver microsome [10] = test: Effect on mitochondrial transmembrane potential in Wistar Han rat liver mitochondria energized with succinate assessed as ADP depolarization at 0.667 ug/mg of protein (reference value: 34.6 +/- 1.9 mV); format: functional
Liver microsome [11] = test: Effect on mitochondrial transmembrane potential in Wistar Han rat liver mitochondria energized with succinate assessed as time duration of lag phase at 0.133 ug/mg of protein (reference value: 82.8 +/- 23.5 sec); format: functional; procedure, shortened: as §1
Liver microsome [12] = test: Effect on mitochondrial transmembrane potential in Wistar Han rat liver mitochondria energized with succinate assessed as ADP depolarization at 0.133 ug/mg of protein (reference value: 34.7 +/- 1.4 mV); format: functional
Liver microsome [13] = test: Effect on mitochondrial transmembrane potential in Wistar Han rat liver mitochondria energized with succinate assessed as ADP depolarization at 0.667 ug/mg of protein (reference value: 34.7 +/- 1.4 mV); format: functional
Liver microsome [14] = test: Effect on mitochondrial transmembrane potential in Wistar Han rat liver mitochondria energized with succinate assessed as ADP depolarization at 0.333 ug/mg of protein (reference value: 34.7 +/- 1.4 mV); format: functional
Liver microsome [15] = test: Effect on mitochondrial transmembrane potential in Wistar Han rat liver mitochondria energized with succinate assessed as mitochondrial transmembrane electropotential at 0.667 ug/mg of protein (reference value: 216.0 +/- 7.4 mV); format: functional; procedure, shortened: as §1
Liver microsome [16] = test: Effect on mitochondrial transmembrane potential in Wistar Han rat liver mitochondria energized with succinate assessed as mitochondrial transmembrane electropotential at 0.133 ug/mg of protein (reference value: 216.0 +/- 7.4 mV); format: functional
Liver microsome [17] = test: Effect on mitochondrial transmembrane potential in Wistar Han rat liver mitochondria energized with succinate assessed as mitochondrial transmembrane electropotential at 0.333 ug/mg of protein (reference value: 216.0 +/- 7.4 mV); format: functional
Liver microsome [18] = test: Effect on mitochondrial transmembrane potential in Wistar Han rat liver mitochondria energized with succinate assessed as time duration of lag phase at 0.333 ug/mg of protein (reference value: 82.8 +/- 23.5 sec); format: functional; procedure, shortened: as §1
Liver microsome [19] = test: Effect on mitochondrial transmembrane potential in Wistar Han rat liver mitochondria energized with succinate assessed as mitochondrial transmembrane electropotential at 0.333 ug/mg of protein (reference value: 204.2 +/- 5.6 mV); format: functional
Liver microsome [20] = test: Effect on mitochondrial transmembrane potential in Wistar Han rat liver mitochondria energized with succinate assessed as time duration of lag phase at 0.667 ug/mg of protein (reference value: 33.0 +/- 4.6 sec); format: functional; procedure, shortened: as §1
Liver microsome [21] = test: Effect on mitochondrial transmembrane potential in Wistar Han rat liver mitochondria energized with succinate assessed as time duration of lag phase at 0.333 ug/mg of protein (reference value: 33.0 +/- 4.6 sec); format: functional; procedure, shortened: as §1
MDA-MB-231 = test: Cytotoxicity against human MDA-MB-231 cells at 0.125 to 2 ug/ml after 1 to 5 days by sulforhodamine B assay; format: functional, cell-based
Procedure, shortened: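 Sulforhodamine B growth assay in high-glucose DMEM with 10% FBS. Cancer cells seeded at 1×10^4 cells/ml; compound (0.125–2 μg/ml) added 24 h after seeding and left for 1, 3 or 5 days. Cells fixed, total mass stained. Expressed as % of untreated cells at the same time point. Mean ± SEM, five independent experiments.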

BJ = test: Induction of apoptosis in human BJ cells assessed as distribution of mitochondrial polarization and morphology at 0.25 ug/ml after 6 hrs by confocal microscopy; format: cell-based
Procedure, shortened: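 Cells were seeded on glass coverslips and left to attach for 24 h. They were then exposed to vehicle or 0.25 μg/ml compound for 6 h. For the last 30 min they were loaded with 100 nM TMRM in saline buffer with 15 mM glucose, and the probe was kept present during imaging. Mitochondrial polarization and morphology were imaged by fluorescence microscopy, and the TMRM fluorescence standard deviation was quantified. Four independent preparations, mean ± SEM.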

Liver microsome [22] = test: Effect on mitochondrial transmembrane potential in Wistar Han rat liver mitochondria energized with succinate assessed as time duration of lag phase at 0.067 ug/mg of protein (reference value: 33.0 +/- 4.6 sec); format: functional; procedure, shortened: as §1
Liver microsome [23] = test: Effect on mitochondrial transmembrane potential in Wistar Han rat liver mitochondria energized with succinate assessed as mitochondrial transmembrane electropotential at 0.06 ug/mg of protein (reference value: 204.2 +/- 5.6 mV); format: functional

Question: Which Activity (Liver microsome [1]) does the source give for C=C(C)[C@@H]1CC[C@]2(COC(=O)C(CC)[n+]3ccc(N(C)C)cc3)CC[C@]3(C)[C@H](CC[C@@H]4[C@@]5(C)CC[C@H](OC(=O)C(CC)[n+]6ccc(N(C)C)cc6)C(C)(C)[C@@H]5CC[C@]43C)[C@@H]12 (stereo partly specified) here?
Answer: 197 mV

Question: And the TIME (Liver microsome [2])?
Answer: 0.0122 h

Question: And the Activity (Liver microsome [3])?
Answer: 193 mV

Question: And the inhibition (Hs-578T)?
Answer: Active

Question: And the Activity (Liver microsome [4])?
Answer: 193 mV

Question: And the Activity (Liver microsome [5])?
Answer: 23.2 mV

Question: How did the Activity (Liver microsome [6]) turn out when C=C(C)[C@@H]1CC[C@]2(COC(=O)C[N+](C)(C)C(C)C)CC[C@]3(C)[C@H](CC[C@@H]4[C@@]5(C)CC[C@H](OC(=O)C[N+](C)(C)C(C)C)C(C)(C)[C@@H]5CC[C@]43C)[C@@H]12.[Cl-].[Cl-] was run?
Answer: 213 mV

Question: And the Activity (Liver microsome [7])?
Answer: 206 mV

Question: What about the Activity (Liver microsome [8]) of the same compound?
Answer: 211 mV

Question: What about the Activity (Liver microsome [9]) of the same compound?
Answer: 28.8 mV

Question: What about the Activity (Liver microsome [10]) of the same compound?
Answer: 21.9 mV

Question: For C=C(C)[C@@H]1CC[C@]2(COC(=O)C[n+]3ccc(N(C)C)cc3)CC[C@]3(C)[C@H](CC[C@@H]4[C@@]5(C)CC[C@H](OC(=O)C[n+]6ccc(N(C)C)cc6)C(C)(C)[C@@H]5CC[C@]43C)[C@@H]12.[Cl-].[Cl-], which TIME (Liver microsome [11]) is on record?
Answer: 0.0233 h

Question: And the Activity (Liver microsome [12])?
Answer: 29.8 mV

Question: What about the Activity (Liver microsome [13]) of the same compound?
Answer: 28.6 mV

Question: What about the Activity (Liver microsome [14]) of the same compound?
Answer: 29 mV

Question: And the Activity (Liver microsome [15])?
Answer: 206 mV

Question: What about the Activity (Liver microsome [16]) of the same compound?
Answer: 212 mV

Question: And the Activity (Liver microsome [17])?
Answer: 208 mV

Question: And the TIME (Liver microsome [18])?
Answer: 0.0217 h

Question: With C=C(C)[C@@H]1CC[C@]2(COC(=O)CC[n+]3ccc(N(C)C)cc3)CC[C@]3(C)[C@H](CC[C@@H]4[C@@]5(C)CC[C@H](OC(=O)CC[n+]6ccc(N(C)C)cc6)C(C)(C)[C@@H]5CC[C@]43C)[C@@H]12.[Cl-].[Cl-] as the compound, how does the Activity (Liver microsome [19]) read?
Answer: 204 mV

Question: And the TIME (Liver microsome [20])?
Answer: 0.00894 h

Question: What about the TIME (Liver microsome [21]) of the same compound?
Answer: 0.00894 h

Question: What about the inhibition (MDA-MB-231) of the same compound?
Answer: Active

Question: What about the Activity (BJ) of the same compound?
Answer: Non-toxic

Question: And the TIME (Liver microsome [22])?
Answer: 0.009 h

Question: What about the Activity (Liver microsome [23]) of the same compound?
Answer: 206 mV
